Experiments:
Assay type in all cases: toxicity, cell-based
Fibroblast [1] = assay: Multiplex assay against human fibroblast
How it was run: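 Live cells carried four stains from seeding: Hoechst33342, BioTracker Green Microtubule Cytoskeleton Dye, MitoTracker Red and Annexin V Alexa Fluor 680. They were imaged on a CQ1 microscope at 37°C and 5% CO2 after compound addition. Using CellPathfinder machine-learning gating, cells were split into Hoechst high-intensity objects or normal cells, normal cells into healthy, pyknosed or fragmented nuclei, and pyknosed cells into mitotic or apoptotic; tubulin, mitochondrial-mass and membrane-permeability phenotypes are per cents of healthy-nucleus cells.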

Fibroblast [2] = assay: Incucyte cell viability with human fibroblast; conditions: 10 µM, compound concentration 10 uM; note: filed as whole numbers so only -1 and 0 and 1 occur
U2OS = assay: Incucyte cell viability with U2OS; conditions: human, 10 µM, compound concentration 10 uM; note: filed as whole numbers so only -1 and 0 and 1 occur
[3] = 12 h, 1 µM, compound concentration 1 uM, replicate 1
[4] = 12 h, 1 µM, compound concentration 1 uM, replicate 2
[5] = 12 h, 10 µM, compound concentration 10 uM, replicate 1
[6] = 12 h, 10 µM, compound concentration 10 uM, replicate 2
[7] = 24 h, 1 µM, compound concentration 1 uM, replicate 1
[8] = 24 h, 1 µM, compound concentration 1 uM, replicate 2
[9] = 24 h, 10 µM, compound concentration 10 uM, replicate 1
[10] = 24 h, 10 µM, compound concentration 10 uM, replicate 2
[11] = 6 h, replicate number 1, timepoint 6 hours
[12] = 12 h, replicate number 1, timepoint 12 hours
[13] = 18 h, replicate number 1, timepoint 18 hours
[14] = 24 h, replicate number 1, timepoint 24 hours

Cl.Cl.NC1(c2ccc(-c3nc4ccn5c(=O)[nH]nc5c4cc3-c3ccccc3)cc2)CCC1
Population Apoptotic (%) (Fibroblast [1]; [3]): 71%
Population Fragmented Nuclei (%) (Fibroblast [1]; [3]): 35%
Population Healthy Nuclei (%) (Fibroblast [1]; [3]): 48%
Population Hoechst High Intensity Objects (%) (Fibroblast [1]; [3]): 42%
Population Membrane Permeable-Phenotype (%) (Fibroblast [1]; [3]): 4%
Population Mitotic Cells (%) (Fibroblast [1]; [3]): 28%
Population Normal (%) (Fibroblast [1]; [3]): 57%
Population Pyknosed Nuclei (%) (Fibroblast [1]; [3]): 15%
Population Tubulin-Different-Phenotype (%) (Fibroblast [1]; [3]): 6%
Total Cell Count (Fibroblast [1]; [3]): 437
Population Apoptotic (%) (Fibroblast [1]; [4]): 87%
Population Fragmented Nuclei (%) (Fibroblast [1]; [4]): 55%
Population Healthy Nuclei (%) (Fibroblast [1]; [4]): 35%
Population Hoechst High Intensity Objects (%) (Fibroblast [1]; [4]): 45%
Population Membrane Permeable-Phenotype (%) (Fibroblast [1]; [4]): 19%
Population Mitochondria Different-Phenotype (%) (Fibroblast [1]; [4]): 0%
Population Mitotic Cells (%) (Fibroblast [1]; [4]): 12%
Population Normal (%) (Fibroblast [1]; [4]): 54%
Population Pyknosed Nuclei (%) (Fibroblast [1]; [4]): 9%
Population Tubulin-Different-Phenotype (%) (Fibroblast [1]; [4]): 16%
Total Cell Count (Fibroblast [1]; [4]): 161
Population Apoptotic (%) (Fibroblast [1]; [5]): 37%
Population Fragmented Nuclei (%) (Fibroblast [1]; [5]): 19%
Population Healthy Nuclei (%) (Fibroblast [1]; [5]): 38%
Population Hoechst High Intensity Objects (%) (Fibroblast [1]; [5]): 49%
Population Membrane Permeable-Phenotype (%) (Fibroblast [1]; [5]): 7%
Population Mitochondria Different-Phenotype (%) (Fibroblast [1]; [5]): 4%
Population Mitotic Cells (%) (Fibroblast [1]; [5]): 62%
Population Normal (%) (Fibroblast [1]; [5]): 50%
Population Pyknosed Nuclei (%) (Fibroblast [1]; [5]): 41%
Population Tubulin-Different-Phenotype (%) (Fibroblast [1]; [5]): 42%
Total Cell Count (Fibroblast [1]; [5]): 610
Population Apoptotic (%) (Fibroblast [1]; [6]): 80%
Population Fragmented Nuclei (%) (Fibroblast [1]; [6]): 71%
Population Healthy Nuclei (%) (Fibroblast [1]; [6]): 14%
Population Hoechst High Intensity Objects (%) (Fibroblast [1]; [6]): 69%
Population Membrane Permeable-Phenotype (%) (Fibroblast [1]; [6]): 0%
Population Mitochondria Different-Phenotype (%) (Fibroblast [1]; [6]): 40%
Population Mitotic Cells (%) (Fibroblast [1]; [6]): 20%
Population Normal (%) (Fibroblast [1]; [6]): 30%
Population Pyknosed Nuclei (%) (Fibroblast [1]; [6]): 14%
Population Tubulin-Different-Phenotype (%) (Fibroblast [1]; [6]): 20%
Total Cell Count (Fibroblast [1]; [6]): 114
Population Apoptotic (%) (Fibroblast [1]; [7]): 45%
Population Fragmented Nuclei (%) (Fibroblast [1]; [7]): 33%
Population Healthy Nuclei (%) (Fibroblast [1]; [7]): 51%
Population Hoechst High Intensity Objects (%) (Fibroblast [1]; [7]): 49%
Population Membrane Permeable-Phenotype (%) (Fibroblast [1]; [7]): 1%
Population Mitochondria Different-Phenotype (%) (Fibroblast [1]; [7]): 1%
Population Mitotic Cells (%) (Fibroblast [1]; [7]): 54%
Population Normal (%) (Fibroblast [1]; [7]): 50%
Population Pyknosed Nuclei (%) (Fibroblast [1]; [7]): 15%
Population Tubulin-Different-Phenotype (%) (Fibroblast [1]; [7]): 9%
Total Cell Count (Fibroblast [1]; [7]): 428
Population Apoptotic (%) (Fibroblast [1]; [8]): 57%
Population Fragmented Nuclei (%) (Fibroblast [1]; [8]): 57%
Population Healthy Nuclei (%) (Fibroblast [1]; [8]): 32%
Population Hoechst High Intensity Objects (%) (Fibroblast [1]; [8]): 51%
Population Membrane Permeable-Phenotype (%) (Fibroblast [1]; [8]): 8%
Population Mitochondria Different-Phenotype (%) (Fibroblast [1]; [8]): 0%
Population Mitotic Cells (%) (Fibroblast [1]; [8]): 42%
Population Normal (%) (Fibroblast [1]; [8]): 48%
Population Pyknosed Nuclei (%) (Fibroblast [1]; [8]): 9%
Population Tubulin-Different-Phenotype (%) (Fibroblast [1]; [8]): 16%
Total Cell Count (Fibroblast [1]; [8]): 157
Population Apoptotic (%) (Fibroblast [1]; [9]): 24%
Population Fragmented Nuclei (%) (Fibroblast [1]; [9]): 17%
Population Healthy Nuclei (%) (Fibroblast [1]; [9]): 38%
Population Hoechst High Intensity Objects (%) (Fibroblast [1]; [9]): 53%
Population Membrane Permeable-Phenotype (%) (Fibroblast [1]; [9]): 5%
Population Mitochondria Different-Phenotype (%) (Fibroblast [1]; [9]): 10%
Population Mitotic Cells (%) (Fibroblast [1]; [9]): 75%
Population Normal (%) (Fibroblast [1]; [9]): 46%
Population Pyknosed Nuclei (%) (Fibroblast [1]; [9]): 44%
Population Tubulin-Different-Phenotype (%) (Fibroblast [1]; [9]): 42%
Total Cell Count (Fibroblast [1]; [9]): 622
Population Apoptotic (%) (Fibroblast [1]; [10]): 83%
Population Fragmented Nuclei (%) (Fibroblast [1]; [10]): 70%
Population Healthy Nuclei (%) (Fibroblast [1]; [10]): 14%
Population Hoechst High Intensity Objects (%) (Fibroblast [1]; [10]): 57%
Population Membrane Permeable-Phenotype (%) (Fibroblast [1]; [10]): 50%
Population Mitochondria Different-Phenotype (%) (Fibroblast [1]; [10]): 33%
Population Mitotic Cells (%) (Fibroblast [1]; [10]): 16%
Population Normal (%) (Fibroblast [1]; [10]): 42%
Population Pyknosed Nuclei (%) (Fibroblast [1]; [10]): 14%
Population Tubulin-Different-Phenotype (%) (Fibroblast [1]; [10]): 16%
Total Cell Count (Fibroblast [1]; [10]): 97
Growth Rate (Fibroblast [2]; [11]): 0
Growth Rate (Fibroblast [2]; [12]): 0
Growth Rate (Fibroblast [2]; [13]): 0
Growth Rate (Fibroblast [2]; [14]): 0
Growth Rate (U2OS; 0 h, replicate number 1, timepoint 0 hours): 0
Growth Rate (U2OS; [11]): 1
Growth Rate (U2OS; [12]): 1
Growth Rate (U2OS; [13]): 1
Growth Rate (U2OS; [14]): 1

From ChEMBL document CHEMBL4689842, “EUbOPEN Chemogenomics Library wave 1” (2021)
